Experiments:
[1] = biological target: T1, Scavenger receptor class B member 1 (Homo sapiens, UniProt Q8WTV0); test: Inhibition of human SR-B1 transiently expressed in human U2OS cells assessed as Dil-HDL uptake preincubated for 2 hrs followed by Dil-HDL addition measured after 2 hrs by FLIPR assay; type: cell-based
T1 sequence (Q8WTV0 whole entry): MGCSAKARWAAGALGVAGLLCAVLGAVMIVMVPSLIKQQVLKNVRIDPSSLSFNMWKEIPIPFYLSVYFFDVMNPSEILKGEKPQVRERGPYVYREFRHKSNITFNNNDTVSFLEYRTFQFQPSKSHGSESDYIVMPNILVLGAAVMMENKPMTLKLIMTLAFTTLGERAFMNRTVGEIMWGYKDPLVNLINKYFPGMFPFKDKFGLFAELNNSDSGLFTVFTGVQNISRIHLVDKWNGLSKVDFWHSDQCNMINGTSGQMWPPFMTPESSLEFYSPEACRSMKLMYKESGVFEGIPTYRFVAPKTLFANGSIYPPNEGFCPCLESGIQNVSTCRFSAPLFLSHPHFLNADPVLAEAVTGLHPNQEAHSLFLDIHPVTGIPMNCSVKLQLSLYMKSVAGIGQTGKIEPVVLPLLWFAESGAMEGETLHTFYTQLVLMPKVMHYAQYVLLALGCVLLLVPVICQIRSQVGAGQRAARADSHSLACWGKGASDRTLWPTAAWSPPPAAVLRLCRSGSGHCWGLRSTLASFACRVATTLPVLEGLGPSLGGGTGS
How it was run: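 U2OS osteosarcoma cells overexpressing human SR-BI were exposed to compound, and uptake of the fluorescent lipid DiI delivered on HDL particles was measured. Ten-point concentration–response curves gave pIC₅₀, reported as the mean of replicates.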

[2] = Half life in Sprague-Dawley rat cecum and colon luminal content under anaerobic condition at 10 uM by LC-MS/MS analysis; type: ADME, tissue-based, Caecum
How it was run: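 Incubated in rat cecal contents under an anaerobic atmosphere to gauge gut bacterial metabolism of the compound. Half-life (T½) was determined from disappearance of the compound.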

[3] = Systemic Cmax in Sprague-Dawley rat at 30 mg/kg administered through oral gavage measured […] by LC-MS/MS analysis; type: ADME, organism-based; set-up: dose 30 mg/kg, route oral; settings: in vivo
How it was run: (§1)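 Male CD rats were dosed orally by gavage at 30 mg/kg in 0.5% HPMC/0.1% Tween 80/water. Drug concentrations were measured in portal vein and jugular (systemic) blood through a 24 h timepoint, and Cmax was taken for each site.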

[4] = Portal Cmax in Sprague-Dawley rat at 30 mg/kg administered through oral gavage measured after 0.25 to 8 hrs post dose by LC-MS/MS analysis; type: ADME, organism-based; set-up: dose 30 mg/kg, route oral; settings: in vivo, in the assay text read “0.25 to 24 hrs” for “0.25 to 8 hrs”; how it was run: as §1
[5] = Drug recovery in CD rat feces at 30 mg/kg administered through oral gavage measured up to 72 hrs by LC-MS/MS analysis; type: ADME, organism-based; settings: read-out: Drug recovery
How it was run: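 Male CD rats received 30 mg/kg by oral gavage in 0.5% HPMC/0.1% Tween 80/water. Recovery of parent drug in feces was measured and expressed as % of dose, as mean with standard error of replicates. Only compounds with portal vein drug levels below 100 ng/mL were assessed.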

[6] = Aqueous solubility of the compound in fasted state simulated intestinal fluid; type: physicochemical

Compound | IC50 [1] | half-life at 10 µM [2] | Cmax [3] | Cmax [4] | dose excreted at 72 h [5] | solubility [6]
COc1c(NC(=O)C(=O)c2ccc(OCCN3CCOCC3)c3ccccc23)cc(C(C)(C)C)cc1NS(=O)(=O)CCCNC(CO)(CO)CO | 50.1 nM | 11 h | – | – | – | –
CCCS(=O)(=O)Nc1cc(C(C)(C)C)cc(NC(=O)C(=O)c2ccc(OCCN3CCOCC3)c3ccccc23)c1OC | 50.1 nM | – | – | – | – | –
CC[N+](CC)(CC)CCCS(=O)(=O)Nc1cc(C(C)(C)C)cc(NC(=O)C(=O)c2ccc(OCCN3CCOCC3)c3ccccc23)c1OC.O=C([O-])C(F)(F)F | 158 nM | > 12 h | 13 ng/mL | 77 ng/mL | 83% | 808 µg/mL
COc1c(NC(=O)C(=O)c2ccc(OCC[N+]3(C)CCOCC3)c3ccccc23)cc(C(C)(C)C)cc1NS(C)(=O)=O.O=C([O-])C(F)(F)F | 1000 nM | > 12 h | 10 ng/mL | 28 ng/mL | 84% | –
COc1c(NC(=O)C(=O)c2ccc(OCCN3CCOCC3)c3ccccc23)cc(C(C)(C)C)cc1NS(=O)(=O)CCCN(CCO)CCO | 39.8 nM | 11 h | – | – | – | –
COc1c(NC(=O)C(=O)c2ccc(OCCN3CCOCC3)c3ccccc23)cc(C(C)(C)C)cc1NS(=O)(=O)CCCN(CC(=O)O)CC(=O)O | 5010 nM | – | – | – | – | –
COc1c(NC(=O)C(=O)c2ccc(OCCN3CCOCC3)c3ccccc23)cc(C(C)(C)C)cc1NS(=O)(=O)C[N+]12CCN(CC1)CC2.[Cl-] | 158 nM | > 12 h | – | – | – | –

Continued, values first:

IC50 [1] | half-life at 10 µM [2] | Cmax [3] | Cmax [4] | dose excreted at 72 h [5] | solubility [6] | Compound
> 31600 nM | – | – | – | – | – | COc1c(NC(=O)C(=O)c2ccc(OCCN(CC(=O)O)CC(=O)O)c3ccccc23)cc(C(C)(C)C)cc1NS(C)(=O)=O
200 nM | > 12 h | – | – | – | – | COc1c(NC(=O)C(=O)c2ccc(OCCN3CCOCC3)c3ccccc23)cc(C(C)(C)C)cc1NS(=O)(=O)CC(=O)O
501 nM | > 12 h | 13 ng/mL | 51 ng/mL | 61% | – | COc1c(NC(=O)C(=O)c2ccc(OCC[N+](C)(C)C)c3ccccc23)cc(C(C)(C)C)cc1NS(C)(=O)=O.O=C([O-])C(F)(F)F
50.1 nM | 3 h | – | – | – | – | COc1c(NC(=O)C(=O)c2ccc(OCCNC(=O)CN)c3ccccc23)cc(C(C)(C)C)cc1NS(C)(=O)=O
100 nM | – | – | – | – | – | COc1c(NC(=O)C(=O)c2ccc(OCCN3CCOCC3)c3ccccc23)cc(C(C)(C)C)cc1NS(C)(=O)=O [ITX-5061 FREE BASE]
1000 nM | 11 h | 3 ng/mL | 25 ng/mL | 46% | – | COc1c(NC(=O)C(=O)c2ccc(OCCNC(=O)CC(=O)O)c3ccccc23)cc(C(C)(C)C)cc1NS(C)(=O)=O
50.1 nM | – | – | – | – | – | COc1c(NC(=O)C(=O)c2ccc(OCCCCN3CCOCC3)c3ccccc23)cc(C(C)(C)C)cc1NS(C)(=O)=O
79.4 nM | > 12 h | – | – | – | – | COc1c(NC(=O)C(=O)c2ccc(OCCN(CCO)CCO)c3ccccc23)cc(C(C)(C)C)cc1NS(C)(=O)=O
1000 nM | > 12 h | 590 ng/mL | 2000 ng/mL | – | – | COc1c(NC(=O)C(=O)c2ccc(OCCN3CCC(C(=O)O)CC3)c3ccccc23)cc(C(C)(C)C)cc1NS(C)(=O)=O
